# Activity calls are given as the source filed them. The calls are words filed in the database; no cut-off is given here.
# What was measured:
# [1] = biological target: T1, Voltage-dependent calcium channel subunit alpha-2/delta-1 (Homo sapiens, UniProt P54289); assay: Displacement of [3H]-gabapentin from human Cav alpha2delta1 expressed in CHO-K1 cell membranes incubated for 60 mins by scintillation counting method; design: species or system Membrane
# Procedure, shortened: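 Radioligand binding with [3H]-gabapentin on α2δ-1-enriched membranes from CHO-K1 cells expressing human Cav2.2/β3/α2δ1. Compounds were first screened at 10 μM. Ki was calculated for those giving more than 50% inhibition. Values are mean ± SD of two determinations.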
# CYP3A4 = CYP3A4 (Homo sapiens, UniProt P08684); assay: Inhibition of recombinant CYP3A4 (unknown origin) using BFC as substrate at 1 uM measured after 30 mins in presence of NADPH generating system by fluorescence assay relative to control; type: ADME; conditions: recombinant CYP3A4, probe BFC
# Sequence of CYP3A4 (P08684 whole entry): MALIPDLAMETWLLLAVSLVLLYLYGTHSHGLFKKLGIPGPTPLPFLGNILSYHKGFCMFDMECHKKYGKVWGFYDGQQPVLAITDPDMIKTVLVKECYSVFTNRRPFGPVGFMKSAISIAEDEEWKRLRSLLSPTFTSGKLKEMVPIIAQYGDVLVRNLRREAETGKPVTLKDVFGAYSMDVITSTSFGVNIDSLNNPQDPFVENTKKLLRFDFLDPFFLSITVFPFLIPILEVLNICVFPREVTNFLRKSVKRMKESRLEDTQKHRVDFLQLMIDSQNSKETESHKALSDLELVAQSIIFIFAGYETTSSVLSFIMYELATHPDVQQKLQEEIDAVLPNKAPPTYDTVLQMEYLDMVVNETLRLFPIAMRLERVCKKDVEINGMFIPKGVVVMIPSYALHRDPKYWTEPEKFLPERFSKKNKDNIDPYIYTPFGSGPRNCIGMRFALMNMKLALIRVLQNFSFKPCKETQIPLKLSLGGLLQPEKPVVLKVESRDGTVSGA
# Procedure, shortened: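 Recombinant human CYP3A4 incubated with test compound at 1 μM. 7-Benzyloxy-4-trifluoromethylcoumarin (BFC) was the probe substrate, with fluorescence read-out, reported as percent inhibition.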
# [2] = biological target: Histamine H1 receptor (Homo sapiens) (UniProt P35367); assay: Binding affinity to histamine H1 receptor (unknown origin)
# Sequence of Histamine H1 receptor (Homo sapiens) (P35367 whole entry): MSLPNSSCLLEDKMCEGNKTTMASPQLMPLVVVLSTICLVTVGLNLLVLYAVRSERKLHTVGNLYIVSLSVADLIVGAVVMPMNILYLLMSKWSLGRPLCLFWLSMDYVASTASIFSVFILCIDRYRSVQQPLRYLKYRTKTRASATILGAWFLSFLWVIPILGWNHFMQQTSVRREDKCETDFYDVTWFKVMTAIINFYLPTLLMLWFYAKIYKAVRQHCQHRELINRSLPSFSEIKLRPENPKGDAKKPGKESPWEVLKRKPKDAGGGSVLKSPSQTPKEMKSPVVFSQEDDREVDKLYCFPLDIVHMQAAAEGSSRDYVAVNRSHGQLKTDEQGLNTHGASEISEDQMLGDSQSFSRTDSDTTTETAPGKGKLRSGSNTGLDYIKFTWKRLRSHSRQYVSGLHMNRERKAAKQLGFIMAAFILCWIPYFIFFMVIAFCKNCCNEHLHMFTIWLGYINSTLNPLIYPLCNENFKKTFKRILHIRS
# [3] = biological target: Sodium-dependent dopamine transporter (Homo sapiens) (UniProt Q01959); assay: Binding affinity to dopamine transporter (unknown origin)
# [4] = biological target: Sodium-dependent noradrenaline transporter (Homo sapiens) (UniProt P23975); assay: Binding affinity to norepinephrine transporter (unknown origin)
# Sequence of Sodium-dependent noradrenaline transporter (Homo sapiens) (P23975 whole entry): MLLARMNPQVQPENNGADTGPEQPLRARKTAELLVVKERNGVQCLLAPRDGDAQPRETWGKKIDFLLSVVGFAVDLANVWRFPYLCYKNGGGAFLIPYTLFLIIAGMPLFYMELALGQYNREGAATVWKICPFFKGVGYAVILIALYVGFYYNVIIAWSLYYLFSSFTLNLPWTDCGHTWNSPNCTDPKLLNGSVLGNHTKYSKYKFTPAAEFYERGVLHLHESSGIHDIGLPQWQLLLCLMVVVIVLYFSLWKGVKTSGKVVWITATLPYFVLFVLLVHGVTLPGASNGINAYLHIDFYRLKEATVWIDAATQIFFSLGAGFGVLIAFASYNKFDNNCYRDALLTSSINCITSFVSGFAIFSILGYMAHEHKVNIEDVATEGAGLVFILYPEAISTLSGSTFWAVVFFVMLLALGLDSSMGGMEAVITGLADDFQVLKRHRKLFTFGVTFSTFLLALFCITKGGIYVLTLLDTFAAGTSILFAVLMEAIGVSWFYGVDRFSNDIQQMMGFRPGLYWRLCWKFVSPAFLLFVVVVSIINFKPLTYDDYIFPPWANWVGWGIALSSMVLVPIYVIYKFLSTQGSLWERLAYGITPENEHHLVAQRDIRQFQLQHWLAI
# [5] = biological target: 5-hydroxytryptamine receptor 1A (Homo sapiens) (UniProt P08908); assay: Binding affinity to 5HT1A receptor (unknown origin)
# [6] = biological target: Sigma non-opioid intracellular receptor 1 (Homo sapiens) (UniProt Q99720); assay: Binding affinity to sigma 1 receptor (unknown origin)
# Sequence of Sigma non-opioid intracellular receptor 1 (Homo sapiens) (Q99720 whole entry): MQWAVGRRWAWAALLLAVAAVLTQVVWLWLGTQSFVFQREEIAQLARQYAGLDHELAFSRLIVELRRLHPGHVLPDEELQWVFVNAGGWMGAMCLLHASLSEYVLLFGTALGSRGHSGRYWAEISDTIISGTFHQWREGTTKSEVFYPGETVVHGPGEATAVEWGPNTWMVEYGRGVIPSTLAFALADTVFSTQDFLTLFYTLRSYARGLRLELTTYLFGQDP
# [7] = biological target: 5-hydroxytryptamine receptor 2B (Homo sapiens) (UniProt P41595); assay: Binding affinity to 5HT2B receptor (unknown origin)
# Sequence of 5-hydroxytryptamine receptor 2B (Homo sapiens) (P41595 whole entry): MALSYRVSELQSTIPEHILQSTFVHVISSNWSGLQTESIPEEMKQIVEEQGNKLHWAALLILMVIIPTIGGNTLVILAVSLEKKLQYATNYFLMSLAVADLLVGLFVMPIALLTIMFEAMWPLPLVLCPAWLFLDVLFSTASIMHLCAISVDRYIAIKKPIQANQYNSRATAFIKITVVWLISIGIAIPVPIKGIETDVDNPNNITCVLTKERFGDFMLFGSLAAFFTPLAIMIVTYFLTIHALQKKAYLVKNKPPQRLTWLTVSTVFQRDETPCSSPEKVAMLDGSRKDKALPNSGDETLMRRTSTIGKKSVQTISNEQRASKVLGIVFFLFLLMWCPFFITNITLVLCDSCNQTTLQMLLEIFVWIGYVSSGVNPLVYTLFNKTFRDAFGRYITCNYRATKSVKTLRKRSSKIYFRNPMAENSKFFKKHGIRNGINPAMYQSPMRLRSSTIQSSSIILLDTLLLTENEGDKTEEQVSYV
# [8] = biological target: Alpha-1A adrenergic receptor (Homo sapiens) (UniProt P35348); assay: Binding affinity to alpha1A receptor (unknown origin)
# [9] = biological target: Sodium-dependent serotonin transporter (Homo sapiens) (UniProt P31645); assay: Binding affinity to serotonin transporter (unknown origin)
# Sequence of Sodium-dependent serotonin transporter (Homo sapiens) (P31645 whole entry, looked up): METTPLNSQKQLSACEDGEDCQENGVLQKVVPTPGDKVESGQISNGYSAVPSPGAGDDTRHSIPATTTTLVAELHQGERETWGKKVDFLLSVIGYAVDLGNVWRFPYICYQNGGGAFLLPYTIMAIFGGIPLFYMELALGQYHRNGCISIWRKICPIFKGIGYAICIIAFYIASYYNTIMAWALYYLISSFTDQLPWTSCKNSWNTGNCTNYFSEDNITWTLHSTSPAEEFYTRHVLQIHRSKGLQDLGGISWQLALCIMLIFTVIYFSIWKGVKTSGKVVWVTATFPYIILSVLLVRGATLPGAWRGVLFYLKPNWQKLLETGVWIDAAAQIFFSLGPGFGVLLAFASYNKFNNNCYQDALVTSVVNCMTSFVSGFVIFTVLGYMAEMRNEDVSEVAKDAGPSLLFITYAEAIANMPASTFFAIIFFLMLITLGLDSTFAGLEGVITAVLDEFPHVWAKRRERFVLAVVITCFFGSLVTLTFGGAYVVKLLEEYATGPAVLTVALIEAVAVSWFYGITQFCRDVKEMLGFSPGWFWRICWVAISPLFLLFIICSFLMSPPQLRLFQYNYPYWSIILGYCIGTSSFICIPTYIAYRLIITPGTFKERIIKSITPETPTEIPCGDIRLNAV
# [10] = biological target: Kappa-type opioid receptor (Homo sapiens) (UniProt P41145); assay: Binding affinity to kappa opioid receptor (unknown origin)
# [11] = biological target: Alpha-2A adrenergic receptor (Homo sapiens) (UniProt P08913); assay: Binding affinity to alpha2A receptor (unknown origin)
# Sequence of Alpha-2A adrenergic receptor (Homo sapiens) (P08913 whole entry): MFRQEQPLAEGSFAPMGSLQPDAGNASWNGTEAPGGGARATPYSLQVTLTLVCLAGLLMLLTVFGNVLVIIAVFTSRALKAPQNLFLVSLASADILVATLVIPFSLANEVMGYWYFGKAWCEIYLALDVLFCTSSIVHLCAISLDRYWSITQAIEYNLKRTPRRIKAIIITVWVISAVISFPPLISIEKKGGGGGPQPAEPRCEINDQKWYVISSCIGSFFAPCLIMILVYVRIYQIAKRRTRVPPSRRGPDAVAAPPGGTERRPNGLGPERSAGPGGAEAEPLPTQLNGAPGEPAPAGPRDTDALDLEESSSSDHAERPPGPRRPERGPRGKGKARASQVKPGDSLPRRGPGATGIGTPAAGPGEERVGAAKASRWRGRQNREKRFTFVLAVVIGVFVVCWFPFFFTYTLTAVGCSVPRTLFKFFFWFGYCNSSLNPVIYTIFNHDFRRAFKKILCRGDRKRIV
# [12] = biological target: Delta-type opioid receptor (Homo sapiens) (UniProt P41143); assay: Binding affinity to delta opioid receptor (unknown origin)
# Mu-type opioid receptor = Mu-type opioid receptor (Homo sapiens, UniProt P35372); assay: Binding affinity to mu opioid receptor (unknown origin)
# Sequence of Mu-type opioid receptor (P35372 whole entry): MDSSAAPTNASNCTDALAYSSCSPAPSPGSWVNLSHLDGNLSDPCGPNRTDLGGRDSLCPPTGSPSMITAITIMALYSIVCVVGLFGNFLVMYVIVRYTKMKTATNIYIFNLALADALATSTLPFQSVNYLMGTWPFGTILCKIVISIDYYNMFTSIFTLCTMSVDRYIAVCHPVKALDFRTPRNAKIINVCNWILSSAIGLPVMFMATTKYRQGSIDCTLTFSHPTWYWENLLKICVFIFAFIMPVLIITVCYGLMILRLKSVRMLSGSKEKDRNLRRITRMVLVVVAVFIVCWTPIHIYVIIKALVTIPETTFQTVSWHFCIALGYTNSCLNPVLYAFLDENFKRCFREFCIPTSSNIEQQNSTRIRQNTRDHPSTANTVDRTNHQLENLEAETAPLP
# [13] = Induction of motor coordination impairment in CD1 mouse assessed as latency to fall at 20 mg/kg, ip measured upto 180 mins by rotarod test; type: organism-based; conditions: in vivo, 3 h
# Procedure, shortened: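 Mice were dosed at 20 mg/kg ip, with vehicle and pregabalin groups run in the same paradigm. Latency to fall from the elevated rotating drum was recorded at 30, 120 and 180 min after administration.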
# Mus musculus = assay: Analgesic activity in CD1 mouse model of capsaicin-induced mechanical hypersensitivity assessed as reduction in mechanical hypersensitivity at 20 mg/kg, ip administered 30 mins prior to capsaicin stimulation and measured after 15 mins; type: functional; design: scale not given: the % may be the effect or the level left; conditions: time 45 min, 0.75 h
# Procedure, shortened: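 Male CD1 mice, 8–12 per group, given 20 mg/kg ip alongside vehicle and pregabalin comparator groups. Capsaicin test read out as percentage reduction in capsaicin-induced mechanical hypersensitivity.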
# [14] = biological target: T1, Voltage-dependent calcium channel subunit alpha-2/delta-1; assay: Displacement of [3H]-gabapentin from human Cav alpha2delta1 expressed in CHO-K1 cell membranes at 10 uM incubated for 60 mins by scintillation counting method relative to control; conditions: Membrane
# Procedure, shortened: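 Human α2δ-1-enriched membranes from CHO-K1 cells stably expressing human Cav2.2/β3/α2δ1. Test compound at 10 μM competes with [3H]-gabapentin radioligand, and percent inhibition of specific binding is recorded. Compounds exceeding 50% inhibition go on to Ki determination, with Ki values given as the mean of two determinations.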
# T1 sequence (P54289 25-956 limits assumed): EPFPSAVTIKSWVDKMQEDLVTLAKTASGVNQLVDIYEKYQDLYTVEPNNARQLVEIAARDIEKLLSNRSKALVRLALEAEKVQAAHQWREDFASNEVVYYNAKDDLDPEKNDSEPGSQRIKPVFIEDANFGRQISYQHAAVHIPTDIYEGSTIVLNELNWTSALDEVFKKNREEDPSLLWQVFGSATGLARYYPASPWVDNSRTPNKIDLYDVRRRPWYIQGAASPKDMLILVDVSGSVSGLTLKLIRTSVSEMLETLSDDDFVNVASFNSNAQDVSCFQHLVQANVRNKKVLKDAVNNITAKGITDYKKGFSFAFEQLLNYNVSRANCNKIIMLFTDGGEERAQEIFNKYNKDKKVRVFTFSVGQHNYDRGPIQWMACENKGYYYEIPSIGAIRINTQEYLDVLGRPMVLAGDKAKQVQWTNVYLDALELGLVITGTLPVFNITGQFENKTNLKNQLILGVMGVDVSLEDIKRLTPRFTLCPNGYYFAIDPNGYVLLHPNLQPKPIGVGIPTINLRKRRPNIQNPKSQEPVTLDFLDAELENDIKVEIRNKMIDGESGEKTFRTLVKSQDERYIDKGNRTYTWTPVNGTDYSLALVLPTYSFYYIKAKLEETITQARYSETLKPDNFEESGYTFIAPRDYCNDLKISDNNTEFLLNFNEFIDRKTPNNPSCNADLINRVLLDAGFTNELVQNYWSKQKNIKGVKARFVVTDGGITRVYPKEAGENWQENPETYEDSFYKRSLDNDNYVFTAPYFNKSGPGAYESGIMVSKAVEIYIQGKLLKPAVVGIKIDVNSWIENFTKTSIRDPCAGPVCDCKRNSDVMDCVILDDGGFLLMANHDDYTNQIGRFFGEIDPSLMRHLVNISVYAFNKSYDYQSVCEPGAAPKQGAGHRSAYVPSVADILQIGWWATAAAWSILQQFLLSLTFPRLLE
# T1 sequence (P54289 957-1103 limits assumed): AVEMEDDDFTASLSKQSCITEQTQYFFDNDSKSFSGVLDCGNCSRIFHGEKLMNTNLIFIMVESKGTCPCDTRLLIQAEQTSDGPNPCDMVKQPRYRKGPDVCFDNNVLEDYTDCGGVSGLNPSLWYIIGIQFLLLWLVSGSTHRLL
SMILES,Ki [1] [nM],"inhibition at 0.5 h, 1 µM (CYP3A4) [%]",also measured
CCCC(c1nc2ccc(NCC)cc2c(=O)n1CC)N1C[C@@H](C)N[C@@H](C)C1 (stereo not given in full),44,69,
CCC[C@H](c1nc2ccc(Br)cc2c(=O)n1CC)N1CCN[C@H](C)C1,16,51,Activity [2]: Active; Activity [3]: Active; Activity [4]: Active; Activity [5]: Active; Activity [6]: Active; Activity [7]: Active; Activity [8]: Active; Activity [9]: Active; Activity [10]: Active; Activity [11]: Active; Activity [12]: Active; Activity (Mu-type opioid receptor): Active
CCC(c1nc2ccccc2c(=O)n1CCOC)N1CCNCC1 (stereo not given),1810,37,
COCCn1c(C(CC2CC2)N2C[C@@H](C)N[C@@H](C)C2)nc2ccccc2c1=O (stereo not given in full),413,94,
CC(C)C[C@H](CN)CC(=O)O [PREGABALIN],,43,Activity [13]: Toxic; Activity (Mus musculus): 34%
CCC(c1nc2ccccc2c(=O)n1CCCOC)N1C[C@@H](C)N[C@@H](C)C1 (stereo not given in full),> 10000,,inhibition [14]: < 50%
CCCC(c1nc2ccc(Br)cc2c(=O)n1CC)N1CCC(NC)CC1 (stereo not given),436,83,
CCCC(c1nc2ccccc2c(=O)n1Cc1ccco1)N1C[C@@H](C)N[C@@H](C)C1 (stereo not given in full),230,99,
CCCC(c1nc2ccc(-c3ccncc3)cc2c(=O)n1CC)N1C[C@@H](C)N[C@@H](C)C1 (stereo not given in full),38,92,
CCC[C@H](c1nc2ccc(Br)cc2c(=O)n1CC)N1CCN[C@@H](C)C1,91,73,Activity [2]: Active; Activity [3]: Active; Activity [4]: Active; Activity [5]: Active; Activity [6]: Active; Activity [7]: Active; Activity [8]: Active; Activity [9]: Active; Activity [10]: Active; Activity [11]: Active; Activity [12]: Active; Ki (Mu-type opioid receptor): 157 nM
CCCCC(c1nc2ccccc2c(=O)n1CCOC)N1C[C@@H](C)N[C@@H](C)C1 (stereo not given in full),1340,97,
CCCC(c1nc2ccccc2c(=O)n1CCOC)N1CCNCC1 (stereo not given),638,67,
CCCC(c1nc2c(Br)cccc2c(=O)n1CC)N1C[C@@H](C)N[C@@H](C)C1 (stereo not given in full),> 1000,,
CCCC(c1nc2ccccc2c(=O)n1CCOC)N1C[C@@H](C)N[C@@H](C)C1 (stereo not given in full),241,94,
CCC[C@@H](c1nc2ccncc2c(=O)n1CC)N1CCN[C@@H](C)C1,> 1000,44,
CCC[C@H](c1nc2ccc(Br)cc2c(=O)n1CC)N1CCNC(C)(C)C1,1580,72,
CCC[C@@H](c1nc2ccc(Br)cc2c(=O)n1CC)N1CCN[C@H](C)C1,> 1000,21,
CCCC(c1nc2cc(Br)ccc2c(=O)n1CC)N1C[C@@H](C)N[C@@H](C)C1 (stereo not given in full),15,97,

# Source: ChEMBL document CHEMBL4823330, “Piperazinyl Bicyclic Derivatives as Selective Ligands of the α2δ-1 Subunit of Voltage-Gated Calcium Channels” (ACS Med Chem Lett, 2021)
